Here are results for three compounds from ChEMBL document CHEMBL1158824, “Using jasplakinolide to turn on pathways that enable the isolation of new chaetoglobosins from Phomospis asparagi” (J Nat Prod, 2005).

The subject of one data set is L1210. As to the kind of experiment: Cytotoxicity against mouse L1210 cells assessed as zone units at 15 ug/disk by disk diffusion soft agar assay. Type of data set: functional. An outline of the steps: (§1)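 Disk diffusion soft agar colony formation assay at 15 μg/disk; cytotoxicity read as zone units. Cells: L1210 murine leukemia, C38 murine colon, CFU-GM normal bone marrow. Samples called solid tumor selective when the solid tumor zone exceeds the normal-cell or leukemia zone by more than 250 units.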
(In general: A growth-free zone around the sample is the usual read-out of agar diffusion tests.)

The next data set deals with MC-38. As to the kind of experiment: Cytotoxicity against mouse C38 cells assessed as zone units at 15 ug/disk by disk diffusion soft agar assay. Type of data set: functional. The gist of the method: as §1
Data set [1] can be described thus: Cytotoxicity against mouse CFU-GM cells assessed as zone units at 15 ug/disk by disk diffusion soft agar assay. Type of data set: cell-based. The gist of the method: as §1
Data set [2] has as its system A10. Description: Antimicrofilament activity in rat A10 cells assessed as total loss of microfilament at 5 ug/ml by rhodamine-phalloidin staining. Type of data set: functional, cell-based. The gist of the method:
(§2)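 A-10 rat aortic smooth muscle cells treated with compound, then fixed; microfilament network scored as loss, additional loss, total loss, or cell loss, at the concentration given in each line.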

For data set [3], the system named is A10. As to the kind of experiment: Antimicrofilament activity in rat A10 cells assessed as loss of microfilament at 1 ug/ml by rhodamine-phalloidin staining. It counts as functional, cell-based. An outline of the steps: as §2
The subject of data set [4] is A10. Description: Antimicrofilament activity in rat A10 cells assessed as loss of microfilament at 2.5 ug/ml by rhodamine-phalloidin staining. It counts as functional, cell-based. The gist of the method: as §2
In data set [5] the test system is A10. Description: Antimicrofilament activity in rat A10 cells assessed as loss of microfilament at 15 ug/ml by rhodamine-phalloidin staining. It counts as functional, cell-based. An outline of the steps:
as §2

Data set [6] deals with A10. As to the kind of experiment: Antimicrofilament activity in rat A10 cells assessed as cell loss at 10 ug/ml by rhodamine-phalloidin staining. It counts as functional, cell-based. An outline of the steps: as §2
In data set [7] the test system is A10. Description: Antimicrofilament activity in rat A10 cells assessed as loss of microfilament at 10 ug/ml by rhodamine-phalloidin staining. It counts as functional, cell-based. The gist of the method:
as §2

In data set [8] the test system is A10. As to the kind of experiment: Antimicrofilament activity in rat A10 cells assessed as cell loss at 15 ug/ml by rhodamine-phalloidin staining. It counts as functional, cell-based. An outline of the steps:
as §2

In data set [9] the test system is A10. Description: Antimicrofilament activity in rat A10 cells assessed as total loss of microfilament at 25 ug/ml by rhodamine-phalloidin staining. It counts as functional, cell-based. An outline of the steps: as §2
For data set [10], the system named is A10. Description: Antimicrofilament activity in rat A10 cells assessed as cell loss at 25 ug/ml by rhodamine-phalloidin staining. Type of data set: functional, cell-based. An outline of the steps: as §2

The structures appear in SMILES notation. Active and inactive are the calls of the source. The rule behind the calls is not given here.

Turning to `CC[C@@H]1C(C)=C[C@@H]2/C=C/C[C@H](C)/C=C(\C)[C@@H](O)C(=O)/C=C/C(=O)[C@]23C(=O)N[C@@H]([C@H](C)c2c[nH]c4ccccc24)[C@H]13`, the Activity turned out to be 250 Zone units with L1210, 350 Zone units with MC-38 and 250 Zone units in [1].

In the case of `CC[C@@H]1C(C)=C[C@@H]2/C=C/C[C@H](C)/C=C(\C)[C@@H](O)[C@@H](O)/C=C/C(=O)[C@]23C(=O)N[C@@H]([C@H](C)c2c[nH]c4ccccc24)[C@H]13`, the outcome in the data set with A10 [2], with A10 [3] and with A10 [4] was Active. For the same compound, the Activity in the data set with L1210 came out at 500 Zone units; in the data set on MC-38, 400 Zone units; in data set [1], 500 Zone units.

For `CC[C@@H]1C(C)=C[C@@H]2/C=C/C[C@H](C)/C=C(\C)CC/C=C/C(=O)[C@]23C(=O)N[C@@H]([C@H](C)c2c[nH]c4ccccc24)[C@H]13`, the result with A10 [5], in the data set on A10 [6], in the data set with A10 [7], with A10 [8], with A10 [9] and with A10 [10] was Active. For the same compound, the Activity in the data set on MC-38 is 150 Zone units.
